Data as given in ChEMBL document CHEMBL1148147, “New oplopane and eremophilane derivatives from Robinsonecio gerberifolius” (J Nat Prod, 2003).
The source made the active and inactive calls. No cut-off for these calls is given here.

How the values were obtained:
Format in all cases: functional, cell-based
U-251 = assay: Cytotoxicity against human U251 cells
Procedure, shortened: (§1)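 Human cancer cell lines (HCT-15 colon, MCF-7 breast, U-251 central nervous system, PC-3 prostate, K562 leukemia) tested over a dose range using the National Cancer Institute cytotoxicity screening protocol.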

HCT-15 = assay: Cytotoxicity against human HCT15 cells; procedure, shortened: as §1
PC-3 = assay: Cytotoxicity against human PC3 cells; procedure, shortened: as §1
K562 = assay: Cytotoxicity against human K562 cells; procedure, shortened: as §1
MCF7 = assay: Cytotoxicity against human MCF7 cells; procedure, shortened: as §1

Compound	IC50 (U-251)	IC50 (HCT-15)	IC50 (PC-3)	IC50 (K562)	IC50 (MCF7)	Activity (U-251)	Activity (HCT-15)	Activity (PC-3)	Activity (K562)	Activity (MCF7)
C/C=C(/C)C(=O)O[C@H]1C[C@@H](O)C2=CC(=O)C(=C(C)C)C[C@]2(C)[C@H]1C	24.1 µM	> 100 µM	33.2 µM	> 100 µM	> 100 µM	–	–	–	–	–
C/C=C(/C)C(=O)O[C@H]1C[C@@H](OC(=O)/C(C)=C/C)C2=CC(=O)C(=C(C)C)C[C@]2(C)[C@H]1C	17.6 µM	12.8 µM	10.7 µM	51.1 µM	21 µM	–	–	–	–	–
C=C1C[C@@H](OC(C)=O)[C@@H](C(C)C)[C@@H]2[C@@H](C(C)=O)[C@@H](OC(=O)/C(C)=C\C)C[C@@H]12	13 µM	43.6 µM	78.7 µM	13 µM	33.9 µM	–	–	–	–	–
COc1cccc2c1C(=O)c1c(O)c3c(c(O)c1C2=O)C[C@@](O)(C(=O)CO)C[C@@H]3O[C@H]1C[C@H](N)[C@H](O)[C@H](C)O1 [DOXORUBICIN]	–	–	0.32 µM	–	–	–	–	–	–	–
C/C=C(/C)C(=O)O[C@H]1C[C@@H](O)C2=CC(=O)C(C(C)(C)OO)=C[C@]2(C)[C@H]1C	33.7 µM	> 100 µM	16.5 µM	46.3 µM	> 100 µM	–	–	–	–	–
C/C=C(/C)C(=O)O[C@H]1C[C@@H](O)C2=CC(=O)C(C(C)(C)O)=C[C@]2(C)[C@H]1C	–	–	–	–	–	inactive	inactive	inactive	inactive	inactive
C/C=C(/C)C(=O)O[C@H]1C[C@H]2O[C@]23Cc2occ(C)c2C[C@]3(C)[C@H]1C	–	–	–	–	–	inactive	inactive	inactive	inactive	inactive
